Measurements taken from ChEMBL document CHEMBL3853346, “Synthesis of arylated coumarins by Suzuki-Miyaura cross-coupling. Reactions and anti-HIV activity” (Bioorg Med Chem, 2016).
Values after ≈ are worked out from the molar mass of the structure shown.

Experiments:
[1] = Cytotoxicity against human MT4 cells assessed as reduction in cell viability after 5 days by MTT assay; assay type: toxicity, cell-based
How it was run: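 Mock-infected MT-4 cells (6 x 10⁵ cells/mL) were run in parallel with the infected series. Serial 5-fold compound dilutions were tested in triplicate wells, with culture medium in place of virus. Viability was measured by MTT at day 5. CC50 is the concentration that reduces viability of mock-infected cells by 50%.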

[2] = Antiviral activity against HIV-2 ROD infected in human MT-4 cells assessed as protection against virus induced cytopathic effect after 5 days by MTT assay; assay type: functional, cell-based, Human immunodeficiency virus type 2 (ISOLATE ROD); details: Human immunodeficiency virus 2, MT4, 120 h
How it was run: (§1)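 MT-4 cells, exponentially growing, resuspended at 6 x 10⁵ cells/mL and infected with HIV-1 IIIB or HIV-2 ROD at 100-300 CCID50. Test compounds added as serial 5-fold dilutions in triplicate wells at the start. Untreated infected and mock-infected controls included. Viability read by MTT spectrophotometrically 5 days post-infection. EC50 is the concentration giving 50% protection from virus-induced cytopathic effect.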

[3] = test system: Human immunodeficiency virus 1; test: Antiviral activity against HIV-1 3B infected in human MT-4 cells assessed as protection against virus induced cytopathic effect after 5 days by MTT assay; assay type: functional, cell-based; details: Human immunodeficiency virus 1, 3B, MT4, 120 h; how it was run: as §1
[4] = Selectivity index, ratio of CC50 for human MT-4 cells to IC50 for HIV-1 3B infected in human MT-4 cells; assay type: functional, MT4
How it was run: (§2)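 Selectivity index is CC50 in mock-infected MT-4 cells divided by IC50 against HIV-1 IIIB or HIV-2 ROD. Both values come from parallel 5-day MTT assays in the same plates.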

[5] = Selectivity index, ratio of CC50 for human MT-4 cells to IC50 for HIV-2 ROD infected in human MT-4 cells; assay type: functional, MT4; how it was run: as §2

| SMILES | CC50 at 120 h [1] [µg/mL] | IC50 [2] [µg/mL] | IC50 [3] [µg/mL] | Ratio CC50/IC50 [4] | Ratio CC50/IC50 [5] |
| --- | --- | --- | --- | --- | --- |
| COc1cccc(-c2cc3oc(=O)cc(C)c3cc2OS(=O)(=O)C(F)(F)F)c1 | 18.9 (≈ 45.5 µM) | > 18.9 | > 18.9 | <1 | <1 |
| COc1ccc(-c2cc3oc(=O)cc(C)c3cc2-c2ccc(F)cc2)cc1 | 10.9 (≈ 30.3 µM) | > 10.9 | > 10.9 | <1 | <1 |
| COc1ccc(-c2cc3oc(=O)cc(C)c3cc2-c2cc(C)cc(C)c2)cc1 | 2.08 (≈ 5.61 µM) | > 2.08 | > 2.08 | <1 | <1 |
| Cc1ccc(-c2cc3oc(=O)cc(C)c3cc2OS(=O)(=O)C(F)(F)F)cc1 | 11 (≈ 27.6 µM) | > 11 | > 11 | <1 | <1 |
| Cc1cc(C)cc(-c2cc3oc(=O)cc(C)c3cc2-c2cc(C)cc(C)c2)c1 | 14.4 (≈ 39.1 µM) | > 14.4 | 4.57 (≈ 12.4 µM) | 3 | <1 |
| COc1ccc(-c2cc3oc(=O)cc(C)c3cc2-c2cccc(C)c2)cc1 | 7.4 (≈ 20.8 µM) | > 7.4 | > 7.4 | <1 | <1 |
| CCOc1ccc(-c2cc3oc(=O)cc(C)c3cc2-c2ccc(OCC)cc2)cc1 | 37.3 (≈ 93.2 µM) | > 37.3 | > 37.3 | <1 | <1 |
| Cc1cc(=O)oc2cc(-c3ccc(Cl)cc3)c(-c3ccc(Cl)cc3)cc12 | 16 (≈ 41.9 µM) | > 16 | > 16 | <1 | <1 |
| COc1ccc(-c2cc3oc(=O)cc(C)c3cc2-c2ccc(OC)cc2)cc1 | 11 (≈ 29.5 µM) | > 11 | > 11 | <1 | <1 |
| Cc1cc(=O)oc2cc(-c3ccc(C(F)(F)F)cc3)c(OS(=O)(=O)C(F)(F)F)cc12 | 80.3 (≈ 178 µM) | > 80.3 | > 80.3 | <1 | <1 |
| Cc1cc(=O)oc2cc(OS(=O)(=O)C(F)(F)F)c(OS(=O)(=O)C(F)(F)F)cc12 | 43.5 (≈ 95.3 µM) | > 43.5 | > 43.5 | <1 | <1 |
| COc1ccc(-c2cc3oc(=O)cc(C)c3cc2OS(=O)(=O)C(F)(F)F)c(OC)c1OC | 2.13 (≈ 4.49 µM) | > 2.13 | > 2.13 | <1 | <1 |
| COc1ccc(-c2cc3oc(=O)cc(C)c3cc2OS(=O)(=O)C(F)(F)F)cc1 | ≥ 10.6 | > 10.6 | > 10.6 | <1 | <1 |
| Cc1cc(C)cc(-c2cc3oc(=O)cc(C)c3cc2OS(=O)(=O)C(F)(F)F)c1 | 33.1 (≈ 80.3 µM) | > 33.1 | > 33.1 | <1 | <1 |
| CCOc1ccc(-c2cc3oc(=O)cc(C)c3cc2OS(=O)(=O)C(F)(F)F)cc1 | ≥ 27.2 | > 27.2 | > 27.2 | < 1 | <1 |
| Cc1cc(=O)oc2cc(-c3ccc(C(C)(C)C)cc3)c(OS(=O)(=O)C(F)(F)F)cc12 | 10.3 (≈ 23.3 µM) | > 10.3 | > 10.3 | <1 | <1 |
| Cc1cc(=O)oc2cc(-c3ccccc3)c(-c3ccccc3)cc12 | 13.8 (≈ 44.1 µM) | > 13.8 | > 13.8 | <1 | <1 |
| COc1ccc(-c2cc3oc(=O)cc(C)c3cc2-c2ccc(Cl)cc2)cc1 | 2.06 (≈ 5.47 µM) | > 2.06 | > 2.06 | <1 | <1 |
| Cc1cccc(-c2cc3oc(=O)cc(C)c3cc2OS(=O)(=O)C(F)(F)F)c1 | 61.3 (≈ 154 µM) | > 61.3 | 13.2 (≈ 33.1 µM) | 5 | <1 |
| Cc1cc(=O)oc2cc(-c3ccc(F)cc3)c(OS(=O)(=O)C(F)(F)F)cc12 | 10.6 (≈ 26.4 µM) | > 10.6 | > 10.6 | <1 | <1 |
| Cc1cc(=O)oc2cc(-c3ccc(Cl)cc3)c(OS(=O)(=O)C(F)(F)F)cc12 | 35.6 (≈ 85.1 µM) | > 35.6 | > 30.6 | <1 | <1 |
| Cc1cc(=O)oc2cc(-c3ccccc3)c(OS(=O)(=O)C(F)(F)F)cc12 | 12.6 (≈ 32.7 µM) | > 12.5 | > 12.5 | <1 | <1 |
| Cc1ccnc2c1NC(=O)c1cccnc1N2C1CC1 [NEVIRAPINE] | > 4 | > 4 | – | >80 | <1 |
| Cc1cn([C@H]2C[C@H](N=[N+]=[N-])[C@@H](CO)O2)c(=O)[nH]c1=O [ZIDOVUDINE] | > 25 | 0.00094 (≈ 0.00352 µM) | – | >11363 | >26596 |
